Assay results: ChEMBL document CHEMBL1133983, “Antiprotozoal and cytotoxicity evaluation of sulfonamide and urea analogues of quinacrine” (Bioorg Med Chem Lett, 2001)
In brackets after ≈: the same amount, converted by molar mass. One block for each compound: values may come before it.

Key:
Plasmodium falciparum [1] = assay: Anti parasitic activity for Plasmodium falciparum K1; type: functional; conditions: read-out: ED50 (the source's name)
Summary of the method: (§1)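 Growth of P. falciparum in human red blood cells was measured by [³H]-hypoxanthine incorporation over 48 h. 3D7 is the chloroquine-sensitive strain and K1 the chloroquine-resistant strain.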

Plasmodium falciparum [2] = assay: Antiparasitic activity for Plasmodium falciparum 3D7; type: functional; conditions: read-out: ED50 (the source's name); summary of the method: as §1
KB = assay: Toxicity of the quinacrine derivatives was determined against the KB cell line in comparison to podophyllotoxin; type: functional; conditions: Homo sapiens, read-out: ED50 (the source's name)
Trypanosoma cruzi [3] = assay: Anti parasitic activity against Trypanosoma cruzi (cultured in murine macrophages); type: functional; conditions: read-out: ED50 (the source's name)
[4] = Ratio of Inhibitory activity against glutathione reductase and inhibitory activity against trypanothione reductase was determined
Trypanosoma brucei = assay: Anti parasitic activity against Trypanosoma brucei; type: functional; conditions: read-out: ED50 (the source's name)
[5] = target: T1, Glutathione reductase, mitochondrial (Homo sapiens, UniProt P00390); assay: Inhibitory concentration against human Glutathione reductase was determined
T1 sequence (P00390 whole entry): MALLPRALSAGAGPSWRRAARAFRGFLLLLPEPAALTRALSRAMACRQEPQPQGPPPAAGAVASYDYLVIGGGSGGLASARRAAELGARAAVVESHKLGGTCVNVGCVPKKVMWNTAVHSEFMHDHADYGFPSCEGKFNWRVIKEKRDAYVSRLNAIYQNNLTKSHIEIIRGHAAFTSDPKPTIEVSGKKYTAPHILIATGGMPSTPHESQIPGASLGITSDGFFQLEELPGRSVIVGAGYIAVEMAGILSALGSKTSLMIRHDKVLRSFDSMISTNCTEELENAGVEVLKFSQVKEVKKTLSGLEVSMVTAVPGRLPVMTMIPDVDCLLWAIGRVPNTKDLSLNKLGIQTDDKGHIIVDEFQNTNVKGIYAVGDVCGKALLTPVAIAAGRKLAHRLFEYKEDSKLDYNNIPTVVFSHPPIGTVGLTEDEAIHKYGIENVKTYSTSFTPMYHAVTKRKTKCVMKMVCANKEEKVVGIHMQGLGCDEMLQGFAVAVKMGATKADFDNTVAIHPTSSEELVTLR
Summary of the method: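 Human glutathione reductase purified from erythrocytes (42.3 mU) was run spectrophotometrically at 25 °C in 40 mM HEPES pH 7.5 with 1 mM EDTA and NADPH. It was preincubated with NADPH for 10 min, inhibitor was added at varying concentrations in DMSO (1% v/v final), and glutathione disulfide was then added.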

Trypanothione reductase = Trypanothione reductase (Trypanosoma cruzi, UniProt P28593); assay: Inhibitory concentration against trypanothione reductase was determined
Summary of the method: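 Recombinant T. cruzi trypanothione reductase (128 mU) was followed spectrophotometrically at 25 °C in 40 mM HEPES pH 7.5 with 1 mM EDTA and NADPH. Enzyme and NADPH were preincubated for 10 min at 25 °C, inhibitor was added at varying concentrations in DMSO (1% v/v final), and the reaction was started with Try[SH]2.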

Leishmania donovani = assay: Anti parasitic activity against Leishmania donovani (cultured in murine macrophages); type: functional; conditions: for EC50: read-out: ED50 (the source's name)
Trypanosoma cruzi [6] = assay: Anti parasitic activity against Trypanosoma cruzi; type: functional; conditions: read-out: ED50 (the source's name)
Summary of the method: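 In vitro test against intracellular amastigotes of T. cruzi grown in murine macrophages.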

Trypanothione reductase, sequence (P28593 whole entry): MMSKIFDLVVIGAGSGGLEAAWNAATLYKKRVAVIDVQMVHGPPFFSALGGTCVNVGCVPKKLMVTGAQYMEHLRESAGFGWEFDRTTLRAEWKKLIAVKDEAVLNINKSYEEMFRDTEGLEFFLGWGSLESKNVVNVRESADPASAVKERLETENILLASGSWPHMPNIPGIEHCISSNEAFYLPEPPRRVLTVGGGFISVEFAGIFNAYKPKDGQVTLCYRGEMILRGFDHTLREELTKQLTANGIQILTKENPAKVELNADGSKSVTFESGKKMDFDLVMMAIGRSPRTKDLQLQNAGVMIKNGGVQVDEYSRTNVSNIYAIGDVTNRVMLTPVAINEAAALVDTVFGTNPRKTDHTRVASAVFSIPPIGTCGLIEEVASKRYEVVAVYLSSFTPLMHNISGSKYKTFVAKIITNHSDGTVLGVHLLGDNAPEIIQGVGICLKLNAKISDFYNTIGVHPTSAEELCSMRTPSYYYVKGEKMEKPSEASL

EC50 (Plasmodium falciparum [1]): 0.15 µg/mL (≈ 0.469 µM)
EC50 (Plasmodium falciparum [2]): 0.002 µg/mL (≈ 0.00625 µM)
Compound: CCN(CC)CCCC(C)Nc1ccnc2cc(Cl)ccc12 (stereo unspecified) [CHLOROQUINE]

Compound: COc1ccc2nc3cc(Cl)ccc3c(NCCNC(=O)NCc3ccccc3)c2c1
EC50 (KB): 4.1 µg/mL (≈ 9.43 µM)
EC50 (Plasmodium falciparum [2]): 0.069 µg/mL (≈ 0.159 µM)
EC50 (Trypanosoma cruzi [3]): > 30 µg/mL
Selectivity [4]: 1.4
EC50 (Trypanosoma brucei): 0.42 µg/mL (≈ 0.966 µM)
IC50 [5]: 27.2 µM
IC50 (Trypanothione reductase): 19.3 µM
EC50 (Leishmania donovani): 10.7 µg/mL (≈ 24.6 µM)

Selectivity [4]: > 7.5
IC50 [5]: > 1000 µM
IC50 (Trypanothione reductase): 133 µM
Compound: CCN(CC)CCCC(C)Nc1c2ccc(Cl)cc2nc2ccc(OC)cc12 (stereo unspecified) [QUINACRINE]

Compound: COc1ccc2nc3cc(Cl)ccc3c(NCCCCNS(=O)(=O)c3ccc4ccccc4c3)c2c1
EC50 (KB): 0.4 µg/mL (≈ 0.769 µM)
EC50 (Plasmodium falciparum [2]): 0.033 µg/mL (≈ 0.0635 µM)
EC50 (Trypanosoma cruzi [3]): > 30 µg/mL
Selectivity [4]: 2.8
EC50 (Trypanosoma brucei): 0.12 µg/mL (≈ 0.231 µM)
IC50 [5]: 13.9 µM
IC50 (Trypanothione reductase): 5 µM
EC50 (Leishmania donovani): 3.3 µg/mL (≈ 6.35 µM)

Compound: COc1cc([C@@H]2c3cc4c(cc3[C@H](O)[C@H]3COC(=O)[C@H]23)OCO4)cc(OC)c1OC [PODOFILOX]
EC50 (KB): 0.008 µg/mL (≈ 0.0193 µM)

Compound: COc1ccc2nc3cc(Cl)ccc3c(NCCCNS(=O)(=O)c3ccc4ccccc4c3)c2c1
EC50 (KB): 0.4 µg/mL (≈ 0.79 µM)
EC50 (Plasmodium falciparum [2]): 0.01 µg/mL (≈ 0.0198 µM)
EC50 (Trypanosoma cruzi [3]): 23.9 µg/mL (≈ 47.2 µM)
Selectivity [4]: 8.2
EC50 (Trypanosoma brucei): 0.078 µg/mL (≈ 0.154 µM)
IC50 [5]: 27.2 µM
IC50 (Trypanothione reductase): 3.3 µM
EC50 (Leishmania donovani): 1.9 µg/mL (≈ 3.75 µM)

Compound: COc1ccc2nc3cc(Cl)ccc3c(NCCCCCCNC(=O)NCc3ccccc3)c2c1
EC50 (KB): 4.3 µg/mL (≈ 8.76 µM)
EC50 (Plasmodium falciparum [2]): 0.14 µg/mL (≈ 0.285 µM)
EC50 (Trypanosoma cruzi [3]): 6.8 µg/mL (≈ 13.8 µM)
Selectivity [4]: 1.5
EC50 (Trypanosoma brucei): 0.46 µg/mL (≈ 0.937 µM)
IC50 [5]: 17.1 µM
IC50 (Trypanothione reductase): 11.4 µM
EC50 (Leishmania donovani): 5.8 µg/mL (≈ 11.8 µM)

EC50 (Trypanosoma brucei): 0.0002 µg/mL (≈ 0.000587 µM)
Compound: N=C(N)c1ccc(OCCCCCOc2ccc(C(=N)N)cc2)cc1 [PENTAMIDINE]

Compound: c1ccc2[nH]cnc2c1 [BENZIMIDAZOLE]
EC50 (Trypanosoma cruzi [6]): 12.4 µg/mL (≈ 105 µM)

Compound: Pentostam
ED50 (Leishmania donovani): 8.9 µg/mL

Compound: COc1ccc2nc3cc(Cl)ccc3c(NCCCCNC(=O)NCc3ccccc3)c2c1
EC50 (KB): 0.8 µg/mL (≈ 1.73 µM)
EC50 (Plasmodium falciparum [2]): 0.0013 µg/mL (≈ 0.00281 µM)
EC50 (Trypanosoma cruzi [3]): < 1 µg/mL
Selectivity [4]: 3.6
EC50 (Trypanosoma brucei): 0.043 µg/mL (≈ 0.0929 µM)
IC50 [5]: 55.8 µM
IC50 (Trypanothione reductase): 15.5 µM
EC50 (Leishmania donovani): 1.9 µg/mL (≈ 4.1 µM)

Compound: COc1ccc2nc3cc(Cl)ccc3c(NCCNS(=O)(=O)c3ccc4ccccc4c3)c2c1
EC50 (KB): 2.7 µg/mL (≈ 5.49 µM)
EC50 (Plasmodium falciparum [2]): 0.025 µg/mL (≈ 0.0508 µM)
EC50 (Trypanosoma cruzi [3]): > 30 µg/mL
Selectivity [4]: 1.7
EC50 (Trypanosoma brucei): 0.47 µg/mL (≈ 0.955 µM)
IC50 [5]: 9.9 µM
IC50 (Trypanothione reductase): 5.9 µM
EC50 (Leishmania donovani): 5.8 µg/mL (≈ 11.8 µM)

Compound: COc1ccc2nc3cc(Cl)ccc3c(NCCCNC(=O)NCc3ccccc3)c2c1
EC50 (Plasmodium falciparum [1]): 0.015 µg/mL (≈ 0.0334 µM)
EC50 (KB): 0.7 µg/mL (≈ 1.56 µM)
EC50 (Plasmodium falciparum [2]): 0.0005 µg/mL (≈ 0.00111 µM)
EC50 (Trypanosoma cruzi [3]): 22 µg/mL (≈ 49 µM)
Selectivity [4]: 3.4
EC50 (Trypanosoma brucei): 0.083 µg/mL (≈ 0.185 µM)
IC50 [5]: 44.7 µM
IC50 (Trypanothione reductase): 13.1 µM
EC50 (Leishmania donovani): 1.9 µg/mL (≈ 4.23 µM)
